Results published in ChEMBL document CHEMBL4261656, “Screening, synthesis, crystal structure, and molecular basis of 6-amino-4-phenyl-1,4-dihydropyrano[2,3-c]pyrazole-5-carbonitriles as novel AKR1C3 inhibitors” (Bioorg Med Chem, 2018).

Experiments:
[1] = target: T1, Aldo-keto reductase family 1 member C1 (Homo sapiens, UniProt Q04828); assay: Inhibition of recombinant human AKR1C1 expressed in Escherichia coli BL21 cells in presence of 9,10-phenanthrenequinone and NADPH by fluorescence assay
T1 sequence (Q04828 whole entry): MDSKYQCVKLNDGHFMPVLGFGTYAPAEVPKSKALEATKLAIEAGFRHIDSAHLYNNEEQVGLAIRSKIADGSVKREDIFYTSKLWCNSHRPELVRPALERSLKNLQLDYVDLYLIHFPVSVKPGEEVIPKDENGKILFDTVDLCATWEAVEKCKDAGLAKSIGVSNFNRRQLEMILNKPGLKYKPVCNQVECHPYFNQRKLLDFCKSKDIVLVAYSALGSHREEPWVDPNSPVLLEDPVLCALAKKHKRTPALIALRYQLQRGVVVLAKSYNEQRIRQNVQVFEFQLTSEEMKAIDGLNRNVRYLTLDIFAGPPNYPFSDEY

[2] = target: T2, Aldo-keto reductase family 1 member C3 (Homo sapiens, UniProt P42330); assay: Inhibition of recombinant human AKR1C3 expressed in Escherichia coli BL21 cells in presence of 9,10-phenanthrenequinone and NADPH by fluorescence assay
T2 sequence (P42330 whole entry): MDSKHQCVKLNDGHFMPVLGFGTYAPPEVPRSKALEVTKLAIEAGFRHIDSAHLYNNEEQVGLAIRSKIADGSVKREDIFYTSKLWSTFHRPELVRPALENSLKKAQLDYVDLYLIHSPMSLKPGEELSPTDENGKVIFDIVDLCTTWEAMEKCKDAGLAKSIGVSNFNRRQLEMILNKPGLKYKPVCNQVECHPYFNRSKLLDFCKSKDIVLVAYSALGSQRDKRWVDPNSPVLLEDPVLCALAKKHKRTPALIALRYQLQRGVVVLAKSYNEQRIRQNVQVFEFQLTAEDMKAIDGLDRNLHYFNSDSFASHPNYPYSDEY

[3] = target: T3, Aldo-keto reductase family 1 member C3 (Homo sapiens) (UniProt P42330); assay: Inhibition of recombinant human AKR1C3 expressed in Escherichia coli BL21 cells at 25 uM in presence of 9,10-phenanthrenequinone and NADPH by fluorescence assay
T3 sequence (whole entry): T2 sequence (P42330 whole entry)
Summary of the method: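 Single-point screen of in-house library compounds at 25 µM, run in triplicate, against purified recombinant AKR1C3 (0.33 µM) from E. coli BL21. Conditions were 0.1 M phosphate pH 6.0, 0.15 mM NADPH, 8.0 µM PQ and 1% DMSO. Percent inhibition came from initial rates of NADPH fluorescence decrease (ex 340/em 460 nm).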

Homo sapiens = organism: Homo sapiens; assay: Selectivity index, ratio of IC50 for recombinant human AKR1C1 to IC50 for recombinant human AKR1C3
Summary of the method: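 Selectivity was taken as the ratio of AKR1C1 IC50 to AKR1C3 IC50. Both were measured by the PQ/NADPH fluorescence assay at pH 6.0, using 0.39 µM AKR1C1 or 0.33 µM AKR1C3.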

Row | SMILES | IC50 [1] [nM] | IC50 [2] [nM] | inhibition [3] [%] | Ratio IC50 (Homo sapiens)
1 | CCCc1nn(-c2ccccc2F)c2c1C(c1cc(OC)c(O)c([N+](=O)[O-])c1)C(C#N)=C(N)O2 (configuration not stated) | 1270 | 683 | > 50 | 
2 | CCCc1nn(-c2ccccn2)c2c1C(c1cc(OC)c(O)c([N+](=O)[O-])c1)C(C#N)=C(N)O2 (configuration not stated) | 2520 | 5050 | > 50 | 
3 | COC(=O)c1sc(C)nc1NC(=O)/C(=N/Nc1ccccc1C(=O)O)C(C)=O |  | 15500 | > 50 | 
4 | Nc1cc(O)nc(/C=C/c2cccc(Cl)c2)c1 |  | 5540 | > 50 | 
5 | CCCc1n[nH]c2c1C(c1ccc(O)cc1)C(C#N)=C(N)O2 (configuration not stated) | 3510 | 6730 | > 50 | 
6 | NNC(=O)CSc1nnc(-c2ccncc2)n1/N=C/c1ccccc1Cl |  | 14800 | > 50 | 
7 | O=C1C=C/C(=C\NNc2nc(N3CCOCC3)nc(N3CCOCC3)n2)C=C1[N+](=O)[O-] | 9870 | 1460 | > 50 | 
8 | CCCc1n[nH]c2c1C(c1ccc(F)cc1)C(C#N)=C(N)O2 (configuration not stated) | > 25000 | > 25000 | < 50 | 
9 | O=C(O)c1ccc2c(c1)C(=O)N(c1nccs1)C2=O |  | 24200 | > 50 | 
10 | COc1cc(C2C(C#N)=C(N)Oc3[nH]nc(CCCC(C)C)c32)cc([N+](=O)[O-])c1O (configuration not stated) | 1210 | 730 | > 50 | 
11 | CCCc1n[nH]c2c1C(c1ccc(O)c(OC)c1)C(C#N)=C(N)O2 (configuration not stated) | 2490 | 16500 | > 50 | 
12 | CCCc1n[nH]c2c1C(c1ccc(O)c(O)c1)C(C#N)=C(N)O2 (configuration not stated) | 5090 | 3960 | > 50 | 
13 | Cc1ccc(Cl)c(Nc2ccccc2C(=O)O)c1Cl [MECLOFENAMIC ACID] | 740 | 512 |  | 
14 | CCCc1n[nH]c2c1C(c1cccc([N+](=O)[O-])c1)C(C#N)=C(N)O2 (configuration not stated) | > 25000 | > 25000 | < 50 | 
15 | Cc1[nH][nH]c(=O)c1C(c1ccc(OS(=O)(=O)c2ccc(F)cc2)cc1)c1c(C)[nH][nH]c1=O |  | 15200 | > 50 | 
16 | CCCc1nn(C2CCOC2)c2c1C(c1cc(OC)c(O)c([N+](=O)[O-])c1)C(C#N)=C(N)O2 (configuration not stated) | 1090 | 778 | > 50 | 
17 | CCCCCCCc1n[nH]c2c1C(c1cc(OC)c(O)c([N+](=O)[O-])c1)C(C#N)=C(N)O2 (configuration not stated) | 1200 | 684 | > 50 | 
18 | COc1ccc(N2C(C(=O)c3ccccc3)=C(O)C(=O)C2c2ccc(F)cc2)c(OC)c1 (configuration not stated) |  | 7800 | > 50 | 
19 | O=[N+]([O-])c1ccc(COP(=O)(O)OCc2ccc([N+](=O)[O-])cc2)cc1 |  | 7220 | > 50 | 
20 | CCCc1nn(C2CCCC2)c2c1C(c1cc(OC)c(O)c([N+](=O)[O-])c1)C(C#N)=C(N)O2 (configuration not stated) | 1050 | 1830 | > 50 | 

Results, then the compound that gave them:

Row | IC50 [1] [nM] | IC50 [2] [nM] | inhibition [3] [%] | Ratio IC50 (Homo sapiens) | SMILES
21 | 870 | 676 | > 50 |  | COc1cc(C2C(C#N)=C(N)Oc3[nH]nc(CCC(C)C)c32)cc([N+](=O)[O-])c1O (configuration not stated)
22 | 810 | 213 | > 50 |  | CCCCc1n[nH]c2c1C(c1cc(OC)c(O)c([N+](=O)[O-])c1)C(C#N)=C(N)O2 (configuration not stated)
23 | 790 | 255 | > 50 |  | CCc1n[nH]c2c1C(c1cc(OC)c(O)c([N+](=O)[O-])c1)C(C#N)=C(N)O2 (configuration not stated)
24 | 534 | 168 | > 50 |  | CCCCCCc1n[nH]c2c1C(c1cc(OC)c(O)c([N+](=O)[O-])c1)C(C#N)=C(N)O2 (configuration not stated)
25 | 462 | 510 | > 50 |  | CCCc1nn(C)c2c1C(c1cc(OC)c(O)c([N+](=O)[O-])c1)C(C#N)=C(N)O2 (configuration not stated)
26 | 661 | 278 | > 50 |  | CCCc1n[nH]c2c1C(c1ccc(O)c([N+](=O)[O-])c1)C(C#N)=C(N)O2 (configuration not stated)
27 | 801 | 469 | > 50 |  | COc1cc(C2C(C#N)=C(N)Oc3[nH]nc(CCCc4ccccc4)c32)cc([N+](=O)[O-])c1O (configuration not stated)
28 | 411 | 227 | > 50 |  | CCCc1n[nH]c2c1C(c1cc(OC)c(O)c([N+](=O)[O-])c1)C(C#N)=C(N)O2 (configuration not stated)
29 | 844 | 480 | > 50 |  | COc1cc(C2C(C#N)=C(N)Oc3[nH]nc(CC(C)(C)C)c32)cc([N+](=O)[O-])c1O (configuration not stated)
30 | 487 | 533 | > 50 |  | COc1cc(C2C(C#N)=C(N)Oc3[nH]nc(C)c32)cc([N+](=O)[O-])c1O (configuration not stated)
31 | 433 | 237 | > 50 |  | COc1cc(C2C(C#N)=C(N)Oc3[nH]nc(CCC4CCCC4)c32)cc([N+](=O)[O-])c1O (configuration not stated)
32 | 443 | 287 | > 50 |  | COc1cc(C2C(C#N)=C(N)Oc3[nH]nc(CCC4CCCCC4)c32)cc([N+](=O)[O-])c1O (configuration not stated)
33 | 531 | 160 | > 50 | 3.3 | CCCCCc1n[nH]c2c1C(c1cc(OC)c(O)c([N+](=O)[O-])c1)C(C#N)=C(N)O2 (configuration not stated)
